Here are results for eleven compounds from ChEMBL document CHEMBL1142992, “Discovery of diaryl imidazolidin-2-one derivatives, a novel class of muscarinic M3 selective antagonists (Part 1)” (J Med Chem, 2007).

Data set [1] is described as follows: Permeability across human Caco-2 cell membrane. Format: ADME, cell-based. The method, boiled down:
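Caco-2 monolayers grown 21 days on polycarbonate inserts. Integrity checked by TEER (1000 Ω) and sodium fluorescein leakage. Compound at 50 µM in 1% DMSO applied apically, 2 h at 37 °C. Apical and basolateral samples measured by LC-MS/MS. Papp = CbVb/(C0·A·t).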

The nature of data set [2]: Intrinsic clearance in rat liver microsomes. Format: ADME, Microsome. An outline of the steps:
(§1)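 Human or rat liver microsomes at 0.5 mg/mL final, preincubated with 0.5 µM test compound in phosphate buffer pH 7.4 for 10 min at 37 °C. Clearance reported as mL/min/g liver.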
On the technique in general: Liver microsomes are vesicles of endoplasmic reticulum, rich in cytochrome P450 enzymes.

The nature of data set [3]: Intrinsic clearance in human liver microsomes. In kind it is ADME, Microsome. The method, boiled down: as §1
Data set [4] deals with Cytochrome P450 2C9 (Homo sapiens, UniProt P11712). Put plainly: Inhibition of human CYP2C9 expressed in insect cells. In kind it is ADME. An outline of the steps: (§2)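 Insect-cell microsomes expressing human CYP1A2, 2C9, 2C19, 2D6 or 3A4, each with an isoform-specific fluorogenic substrate in 0.35 M potassium phosphate pH 7.4. […] Inhibitor serially diluted; plates prewarmed 10 min at 37 °C. Reaction stopped with acetonitrile/Tris, read by fluorescence. IC50 from nonlinear regression. Positive controls: furafylline, sulfaphenazole, tranylcypromine, quinidine, ketoconazole.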

For data set [5], the target named is Cytochrome P450 2C19 (Homo sapiens, UniProt P33261). The data set is described as follows: Inhibition of human CYP2C19 expressed in insect cells. In kind it is ADME. An outline of the steps:
as §2

Data set [6] deals with Cytochrome P450 2D6 (Homo sapiens, UniProt P10635). Put plainly: Inhibition of human CYP2D6 expressed in insect cells. In kind it is ADME. The method, boiled down: as §2
The target of data set [7] is Cytochrome P450 3A4 (Homo sapiens, UniProt P08684). The data set is described as follows: Inhibition of human CYP3A4 expressed in insect cells. In kind it is ADME. The method, boiled down:
as §2

Data set [8] concerns the target T1, Cytochrome P450 1A2 (Homo sapiens, UniProt P05177).
T1 sequence (P05177 whole entry): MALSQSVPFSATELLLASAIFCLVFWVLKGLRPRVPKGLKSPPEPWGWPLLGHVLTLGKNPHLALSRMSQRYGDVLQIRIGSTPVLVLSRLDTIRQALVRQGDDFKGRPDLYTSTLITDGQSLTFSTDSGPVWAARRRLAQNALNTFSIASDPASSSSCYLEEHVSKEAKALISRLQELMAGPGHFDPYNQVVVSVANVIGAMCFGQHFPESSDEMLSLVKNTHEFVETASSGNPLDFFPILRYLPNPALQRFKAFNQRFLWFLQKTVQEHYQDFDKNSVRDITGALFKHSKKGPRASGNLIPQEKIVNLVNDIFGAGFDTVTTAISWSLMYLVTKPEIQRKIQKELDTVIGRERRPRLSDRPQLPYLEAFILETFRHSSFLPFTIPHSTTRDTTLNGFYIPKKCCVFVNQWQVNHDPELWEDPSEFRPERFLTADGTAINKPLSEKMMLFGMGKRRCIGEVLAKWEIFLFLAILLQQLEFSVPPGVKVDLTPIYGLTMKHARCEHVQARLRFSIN
Put plainly: Inhibition of human CYP1A2 expressed in insect cells. In kind it is ADME. The method, boiled down:
as §2

Data set [9] has as its target Muscarinic acetylcholine receptor M3 (Homo sapiens) (UniProt P20309). Put plainly: Displacement of [3H]N-methyl-scopolamine from human muscarinic M3 receptor expressed in CHO K1 cells at 10 uM. Format: cell-based. (Displacement assays read how much labelled ligand stays bound in the presence of the test substance.)
Data set [10] concerns the target T2, Muscarinic acetylcholine receptor M2 (Rattus norvegicus) (UniProt P10980).
T2 sequence (whole entry): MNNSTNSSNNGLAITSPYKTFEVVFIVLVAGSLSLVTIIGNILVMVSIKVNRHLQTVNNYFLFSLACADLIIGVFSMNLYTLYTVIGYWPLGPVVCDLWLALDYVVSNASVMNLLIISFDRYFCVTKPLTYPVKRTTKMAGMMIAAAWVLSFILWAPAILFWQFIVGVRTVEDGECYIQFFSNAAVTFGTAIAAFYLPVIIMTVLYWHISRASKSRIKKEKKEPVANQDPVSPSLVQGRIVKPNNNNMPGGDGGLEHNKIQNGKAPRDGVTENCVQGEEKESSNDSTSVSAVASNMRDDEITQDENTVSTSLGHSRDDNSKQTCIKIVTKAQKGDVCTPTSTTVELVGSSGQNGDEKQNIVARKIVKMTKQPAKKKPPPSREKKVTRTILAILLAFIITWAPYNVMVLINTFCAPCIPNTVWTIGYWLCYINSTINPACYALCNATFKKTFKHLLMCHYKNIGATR
Put plainly: Antagonist activity at muscarinic M2 receptor in rat left atria assessed as contraction of methacholine-induced relaxation upto 0.1 uM relative to EFS. In kind it is functional. An outline of the steps:
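Female rat left atrium in Krebs-Henseleit at 33 °C, resting tension 0.5 g, eserine 1 µM present. Paced by EFS at 1 Hz, 5 ms pulses, 1.5× threshold voltage to give a stable basal force. Methacholine concentration-response curves run alone or with antagonist at 0.01-0.1 µM. Response read as delta % of basal force of contraction; mean ± SEM, n = 6-7.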

Data set [11] has as its target Muscarinic acetylcholine receptor M3 (Rattus norvegicus) (UniProt P08483). To be noted: filed as antagonist.

The source made the active and inactive calls.

Chain of Muscarinic acetylcholine receptor M3 (Homo sapiens) (P20309 whole entry, looked up): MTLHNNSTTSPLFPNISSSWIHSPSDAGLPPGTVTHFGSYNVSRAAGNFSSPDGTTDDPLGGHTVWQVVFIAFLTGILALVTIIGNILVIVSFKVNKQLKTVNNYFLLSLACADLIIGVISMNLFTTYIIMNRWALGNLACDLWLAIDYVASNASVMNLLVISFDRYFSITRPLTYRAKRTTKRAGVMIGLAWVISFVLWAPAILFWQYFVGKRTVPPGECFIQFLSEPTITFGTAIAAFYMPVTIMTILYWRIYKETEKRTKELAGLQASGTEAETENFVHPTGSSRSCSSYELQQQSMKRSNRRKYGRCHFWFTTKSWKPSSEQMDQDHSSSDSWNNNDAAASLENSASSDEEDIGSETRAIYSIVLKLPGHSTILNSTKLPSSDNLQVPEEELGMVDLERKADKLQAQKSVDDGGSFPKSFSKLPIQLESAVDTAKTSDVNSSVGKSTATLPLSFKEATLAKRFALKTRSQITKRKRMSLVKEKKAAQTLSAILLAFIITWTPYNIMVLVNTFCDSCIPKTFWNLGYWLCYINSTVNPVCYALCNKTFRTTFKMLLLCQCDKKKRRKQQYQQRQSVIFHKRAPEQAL
Chain of Cytochrome P450 3A4 (P08684 whole entry): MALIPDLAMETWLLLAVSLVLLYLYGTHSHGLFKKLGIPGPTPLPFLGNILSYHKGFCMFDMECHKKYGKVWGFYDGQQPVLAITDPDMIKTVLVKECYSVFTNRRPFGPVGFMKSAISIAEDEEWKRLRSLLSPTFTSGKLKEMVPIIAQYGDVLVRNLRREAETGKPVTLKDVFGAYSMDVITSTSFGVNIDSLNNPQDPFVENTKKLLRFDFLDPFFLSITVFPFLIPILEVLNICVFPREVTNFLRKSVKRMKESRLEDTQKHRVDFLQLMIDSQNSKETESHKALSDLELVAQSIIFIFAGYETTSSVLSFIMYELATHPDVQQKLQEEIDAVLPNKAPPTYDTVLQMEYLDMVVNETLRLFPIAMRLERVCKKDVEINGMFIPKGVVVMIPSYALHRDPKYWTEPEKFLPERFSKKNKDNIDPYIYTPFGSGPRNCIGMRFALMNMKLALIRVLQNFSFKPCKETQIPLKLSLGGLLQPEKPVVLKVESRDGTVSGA
Chain of Cytochrome P450 2C9 (P11712 whole entry, canonical isoform): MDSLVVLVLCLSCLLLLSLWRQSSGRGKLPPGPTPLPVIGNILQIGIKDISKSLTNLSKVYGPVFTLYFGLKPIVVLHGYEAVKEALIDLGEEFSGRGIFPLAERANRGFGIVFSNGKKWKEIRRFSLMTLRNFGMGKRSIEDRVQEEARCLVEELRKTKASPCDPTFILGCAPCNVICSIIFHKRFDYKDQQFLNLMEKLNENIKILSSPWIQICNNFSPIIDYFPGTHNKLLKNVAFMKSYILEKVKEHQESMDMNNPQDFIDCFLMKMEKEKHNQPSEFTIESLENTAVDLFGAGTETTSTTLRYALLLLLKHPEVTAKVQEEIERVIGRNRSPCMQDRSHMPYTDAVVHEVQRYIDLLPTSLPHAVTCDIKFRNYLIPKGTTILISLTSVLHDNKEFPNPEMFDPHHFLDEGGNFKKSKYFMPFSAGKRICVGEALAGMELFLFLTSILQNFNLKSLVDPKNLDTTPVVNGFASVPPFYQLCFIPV
Chain of Cytochrome P450 2D6 (P10635 whole entry): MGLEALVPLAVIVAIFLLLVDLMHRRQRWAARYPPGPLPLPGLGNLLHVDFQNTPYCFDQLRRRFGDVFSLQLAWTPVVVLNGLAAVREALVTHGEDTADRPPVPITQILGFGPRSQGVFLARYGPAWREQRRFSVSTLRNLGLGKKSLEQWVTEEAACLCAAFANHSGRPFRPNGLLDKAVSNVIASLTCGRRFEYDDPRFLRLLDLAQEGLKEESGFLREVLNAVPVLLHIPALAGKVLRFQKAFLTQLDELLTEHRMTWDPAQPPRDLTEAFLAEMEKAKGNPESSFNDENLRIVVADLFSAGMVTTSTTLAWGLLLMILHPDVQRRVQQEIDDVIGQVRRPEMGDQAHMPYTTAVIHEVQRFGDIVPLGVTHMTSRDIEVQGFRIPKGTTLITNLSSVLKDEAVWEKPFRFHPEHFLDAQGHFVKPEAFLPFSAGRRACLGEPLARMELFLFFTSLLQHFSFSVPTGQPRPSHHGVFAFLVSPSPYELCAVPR
Chain of Cytochrome P450 2C19 (P33261 whole entry): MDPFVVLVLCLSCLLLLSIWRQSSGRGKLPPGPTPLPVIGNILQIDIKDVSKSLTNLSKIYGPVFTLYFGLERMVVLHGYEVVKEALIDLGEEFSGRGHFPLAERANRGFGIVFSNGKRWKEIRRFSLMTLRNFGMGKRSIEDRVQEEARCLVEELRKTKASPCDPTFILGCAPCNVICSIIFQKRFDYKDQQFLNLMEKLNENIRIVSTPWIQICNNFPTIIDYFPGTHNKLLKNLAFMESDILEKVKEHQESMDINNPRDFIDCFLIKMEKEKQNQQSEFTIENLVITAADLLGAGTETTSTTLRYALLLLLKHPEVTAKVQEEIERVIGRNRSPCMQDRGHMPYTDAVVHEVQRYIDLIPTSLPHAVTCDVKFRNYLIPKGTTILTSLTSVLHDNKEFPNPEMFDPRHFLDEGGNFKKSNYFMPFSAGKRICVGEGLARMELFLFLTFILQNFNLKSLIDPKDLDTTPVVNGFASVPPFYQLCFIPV
Chain of Muscarinic acetylcholine receptor M3 (Rattus norvegicus) (P08483 whole entry, looked up): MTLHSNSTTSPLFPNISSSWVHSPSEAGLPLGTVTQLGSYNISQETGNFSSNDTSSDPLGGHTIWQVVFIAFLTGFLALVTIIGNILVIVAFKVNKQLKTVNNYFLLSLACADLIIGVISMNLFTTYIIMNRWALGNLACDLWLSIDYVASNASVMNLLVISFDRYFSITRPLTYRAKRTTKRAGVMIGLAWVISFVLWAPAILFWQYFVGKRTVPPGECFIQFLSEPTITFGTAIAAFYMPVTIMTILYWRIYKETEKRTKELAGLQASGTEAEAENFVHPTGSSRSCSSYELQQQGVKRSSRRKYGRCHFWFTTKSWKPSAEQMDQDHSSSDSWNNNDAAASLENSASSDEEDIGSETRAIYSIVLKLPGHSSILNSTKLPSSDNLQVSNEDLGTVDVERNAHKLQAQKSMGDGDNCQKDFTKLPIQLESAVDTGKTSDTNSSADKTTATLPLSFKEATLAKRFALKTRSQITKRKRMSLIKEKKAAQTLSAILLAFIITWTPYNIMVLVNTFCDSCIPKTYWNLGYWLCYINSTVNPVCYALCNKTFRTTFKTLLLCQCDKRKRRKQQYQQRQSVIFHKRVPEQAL

`O=C1NC(c2ccccc2)(c2ccccc2)CN1C1CCN(Cc2ccccc2)CC1`: the Papp (usually a coefficient for how fast a substance crosses the barrier) in [1] is above 5 ×10⁻⁶ cm/s. Also, the CLint scaled – broadly, the rate of metabolic loss divided by the concentration – in data set [2] is 4.7 mL/min/g; in data set [3], 1.1 mL/min/g.

On to `O=C1NC(c2ccc(F)cc2)(c2ccc(F)cc2)CN1C1CCN(Cc2cccc(F)c2)CC1`, for which the IC50 (as a rule, the concentration at which inhibition is half-maximal) in [4] is 7.3 µM; in data set [5] it was 17.4 µM; in [6], 12 µM; in data set [7] it was above 100 µM; in [8], above 100 µM. Further, the Papp in data set [1] is above 5 ×10⁻⁶ cm/s. The CLint scaled is 1.4 mL/min/g in [2] and 0.78 mL/min/g in data set [3].

Turning to `O=C1NC(C2CCCCC2)(C2CCCCC2)CN1C1CCN(Cc2ccccc2)CC1`, the inhibition (in general, how much of the control response was suppressed) in [9] was below 50%.

`O=C1NC(c2cccs2)(c2cccs2)CN1C1CCN(Cc2ccccc2)CC1` returned a Papp in data set [1] above 5 ×10⁻⁶ cm/s. Moreover, the figures for the CLint scaled in data set [2] and in data set [3] were 23.7 mL/min/g and 2.3 mL/min/g, respectively.

`O=C1NC(c2ccc(F)cc2)(c2ccc(F)cc2)CN1C1CCN(Cc2cccc(Cl)c2)CC1`: the IC50 was 4.2 µM in [4]; 17.7 µM in data set [5]; 5.3 µM in data set [6]; above 100 µM in [7]; above 100 µM in data set [8]. In addition, the Papp in data set [1] was below 1 ×10⁻⁶ cm/s. Further, the CLint scaled in data set [2] stood at 1.8 mL/min/g; in data set [3], 0.87 mL/min/g.

`O=C(c1cccc(Cl)c1)N1CCC(N2CC(c3ccccc3)(c3ccccc3)NC2=O)CC1`: in data set [9], the inhibition is below 50%.

In the case of `O=C1NC(c2cccs2)(c2cccs2)CN1C1CCN(Cc2cccc(F)c2)CC1`, the Papp in data set [1] is at most 1 ×10⁻⁶ cm/s. Besides, the CLint scaled in data set [2] came out at 13.8 mL/min/g; in data set [3], 0.95 mL/min/g.

As to `C#CCN1CCC(N2CC(c3ccccc3)(c3ccccc3)NC2=O)CC1`, the inhibition in [9] was below 50%.

In turn, `O=C1NC(c2ccccc2)(c2ccccc2)CN1C1CCN(Cc2cc(Cl)cc(Cl)c2)CC1` displayed an inhibition in data set [9] below 50%.

On to `O=C1NC(c2ccc(F)cc2)(c2ccc(F)cc2)CN1C1CCN(Cc2ccccc2)CC1`, for which the IC50 was 7 µM in [4]; 12.9 µM in data set [5]; 4.7 µM in data set [6]; 91.9 µM in data set [7]; above 100 µM in data set [8]. Moreover, in [10], the result was inactive. In [1], this compound registered a Papp above 5 ×10⁻⁶ cm/s. Moreover, the CLint scaled is 2 mL/min/g in data set [2] and 0.56 mL/min/g in data set [3].

On to `Cc1ccc(O)c([C@H](CCN(C(C)C)C(C)C)c2ccccc2)c1`, for which the pKb (commonly −log10 of the Kb, conventionally taken in molar units) in data set [11] is 8.86.
